Measurements from ChEMBL document CHEMBL4689842, “EUbOPEN Chemogenomics Library wave 1” (2021).

Tested on: Fibroblast
Experiment: Multiplex assay against human fibroblast
Format: toxicity, cell-based
Summary of the method: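 Compound was added to live cells that had been stained at seeding with Hoechst33342, BioTracker Green Microtubule Cytoskeleton Dye, MitoTracker Red and Annexin V Alexa Fluor 680, and imaging followed on a CQ1 microscope at 37°C and 5% CO2. CellPathfinder machine-learning gating divided cells into Hoechst high-intensity objects or normal cells, normal cells into healthy, pyknosed or fragmented nuclei, and pyknosed cells into mitotic or apoptotic. Tubulin, mitochondrial-mass and membrane-permeability phenotypes are per cents of healthy-nucleus cells.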

[1] = 12 h, 1 µM, compound concentration 1 uM, replicate 1
[2] = 12 h, 1 µM, compound concentration 1 uM, replicate 2
[3] = 12 h, 10 µM, compound concentration 10 uM, replicate 1
[4] = 12 h, 10 µM, compound concentration 10 uM, replicate 2
[5] = 24 h, 1 µM, compound concentration 1 uM, replicate 1
[6] = 24 h, 1 µM, compound concentration 1 uM, replicate 2
[7] = 24 h, 10 µM, compound concentration 10 uM, replicate 1
[8] = 24 h, 10 µM, compound concentration 10 uM, replicate 2

## COc1cc2ncnc(Nc3ccc(F)c(Cl)c3)c2cc1NC(=O)/C=C/CN1CCCCC1 [DACOMITINIB ANHYDROUS]
[1]
  Population Apoptotic (%): 72%
  Population Fragmented Nuclei (%): 33%
  Population Healthy Nuclei (%): 52%
  Population Hoechst High Intensity Objects (%): 17%
  Population Membrane Permeable-Phenotype (%): 6%
  Population Mitochondria Different-Phenotype (%): 8%
  Population Mitotic Cells (%): 27%
  Population Normal (%): 82%
  Population Pyknosed Nuclei (%): 14%
  Population Tubulin-Different-Phenotype (%): 46%
  Total Cell Count: 248
[2]
  Population Apoptotic (%): 66%
  Population Fragmented Nuclei (%): 56%
  Population Healthy Nuclei (%): 36%
  Population Hoechst High Intensity Objects (%): 57%
  Population Membrane Permeable-Phenotype (%): 12%
  Population Mitochondria Different-Phenotype (%): 25%
  Population Mitotic Cells (%): 33%
  Population Normal (%): 42%
  Population Pyknosed Nuclei (%): 6%
  Population Tubulin-Different-Phenotype (%): 25%
  Total Cell Count: 103
[3]
  Population Apoptotic (%): 58%
  Population Fragmented Nuclei (%): 30%
  Population Healthy Nuclei (%): 53%
  Population Hoechst High Intensity Objects (%): 14%
  Population Membrane Permeable-Phenotype (%): 7%
  Population Mitochondria Different-Phenotype (%): 3%
  Population Mitotic Cells (%): 41%
  Population Normal (%): 85%
  Population Pyknosed Nuclei (%): 15%
  Population Tubulin-Different-Phenotype (%): 7%
  Total Cell Count: 214
[4]
  Population Apoptotic (%): 28%
  Population Fragmented Nuclei (%): 47%
  Population Healthy Nuclei (%): 40%
  Population Hoechst High Intensity Objects (%): 35%
  Population Membrane Permeable-Phenotype (%): 20%
  Population Mitochondria Different-Phenotype (%): 16%
  Population Mitotic Cells (%): 71%
  Population Normal (%): 64%
  Population Pyknosed Nuclei (%): 11%
  Population Tubulin-Different-Phenotype (%): 16%
  Total Cell Count: 94
[5]
  Population Apoptotic (%): 72%
  Population Fragmented Nuclei (%): 28%
  Population Healthy Nuclei (%): 54%
  Population Hoechst High Intensity Objects (%): 30%
  Population Mitochondria Different-Phenotype (%): 22%
  Population Mitotic Cells (%): 28%
  Population Normal (%): 69%
  Population Pyknosed Nuclei (%): 17%
  Population Tubulin-Different-Phenotype (%): 46%
  Total Cell Count: 210
[6]
  Population Apoptotic (%): 100%
  Population Fragmented Nuclei (%): 51%
  Population Healthy Nuclei (%): 40%
  Population Hoechst High Intensity Objects (%): 57%
  Population Membrane Permeable-Phenotype (%): 5%
  Population Mitochondria Different-Phenotype (%): 16%
  Population Mitotic Cells (%): 0%
  Population Normal (%): 42%
  Population Pyknosed Nuclei (%): 8%
  Population Tubulin-Different-Phenotype (%): 16%
  Total Cell Count: 106
[7]
  Population Apoptotic (%): 58%
  Population Fragmented Nuclei (%): 32%
  Population Healthy Nuclei (%): 50%
  Population Hoechst High Intensity Objects (%): 18%
  Population Membrane Permeable-Phenotype (%): 6%
  Population Mitochondria Different-Phenotype (%): 2%
  Population Mitotic Cells (%): 41%
  Population Normal (%): 81%
  Population Pyknosed Nuclei (%): 17%
  Population Tubulin-Different-Phenotype (%): 3%
  Total Cell Count: 249
[8]
  Population Apoptotic (%): 33%
  Population Fragmented Nuclei (%): 53%
  Population Healthy Nuclei (%): 36%
  Population Hoechst High Intensity Objects (%): 30%
  Population Membrane Permeable-Phenotype (%): 21%
  Population Mitochondria Different-Phenotype (%): 13%
  Population Mitotic Cells (%): 66%
  Population Normal (%): 69%
  Population Pyknosed Nuclei (%): 9%
  Population Tubulin-Different-Phenotype (%): 17%
  Total Cell Count: 91
